The nature of data set [1]: Inhibition of amyloid beta (1 to 42) secretion in human H4 cells overexpressing APP incubated for overnight by HTRF analysis. In kind it is functional, cell-based. For orientation: TR-FRET usually uses a lanthanide donor and a delayed reading to cut background.
Data set [2] is described as follows: Ratio of drug level in brain to plasma in triple transgenic LaFerla mouse at 30 mg/kg, po measured after 3 hrs. In kind it is ADME, organism-based.
A short description of data set [3]: Reduction in amyloid beta (1 to 42) secretion in brain in triple transgenic LaFerla mouse at 30 mg/kg, po measured after 3 hrs relative to control. Type of data set: functional. In outline: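 Triple transgenic LaFerla mice (APP Swedish, MAPT P301L, PSEN1 M146V) given 30 mg/kg po; brain Aβ1-42 measured 3 h postdose; n = 3.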
A short description of data set [4]: Stability in human liver microsomes assessed as remaining compound measured after 10 mins by LC-MS/MS analysis. The note with it: read-out: Stabilty. Type of data set: ADME, Microsome. The method in brief:
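High-throughput microsomal stability: 3 μM substrate, 1 mg/mL microsomal protein, 100 mM sodium phosphate pH 7.4, 37 °C; quenched at 10 min, LC–MS/MS, percent parent remaining reported.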
On the technique in general: Liver microsomes are vesicles of endoplasmic reticulum, rich in cytochrome P450 enzymes.

The species entered for another data set is Rattus norvegicus. Put plainly: Antialzheimer activity in Harlan Sprague-Dawley rat brain assessed as reduction in amyloid beta (1 to 42) AUC relative to control. Type of data set: functional. Also on record: scale not given: the % may be the effect or the level left.
A short description of data set [5]: Reduction in amyloid beta (1 to 42) secretion in brain in Harlan Sprague-Dawley rat at 10 mg/kg, po measured after 3 hrs relative to control. Type of data set: functional. In outline: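 Sprague–Dawley rats dosed 10 mg/kg po; brain Aβ1-42 measured 3 h postdose; n = 5.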
Data set [6] deals with Homo sapiens. Briefly: Antialzheimer activity in human assessed as reduction in amyloid beta (1 to 42) AUC at 1.3 mg/kg qd relative to control. Also noted: scale not given: the % may be the effect or the level left.
Data set [7] can be described thus: Oral bioavailability in cynomolgus monkey incubated for 24 hrs by LC-MS/MS analysis. In kind it is ADME, organism-based, Macaca fascicularis. The note with it: in vivo.
For data set [8], the target named is T1, UDP-glucuronosyltransferase 1A1 (Homo sapiens, UniProt P22309).
T1 sequence (P22309 whole entry): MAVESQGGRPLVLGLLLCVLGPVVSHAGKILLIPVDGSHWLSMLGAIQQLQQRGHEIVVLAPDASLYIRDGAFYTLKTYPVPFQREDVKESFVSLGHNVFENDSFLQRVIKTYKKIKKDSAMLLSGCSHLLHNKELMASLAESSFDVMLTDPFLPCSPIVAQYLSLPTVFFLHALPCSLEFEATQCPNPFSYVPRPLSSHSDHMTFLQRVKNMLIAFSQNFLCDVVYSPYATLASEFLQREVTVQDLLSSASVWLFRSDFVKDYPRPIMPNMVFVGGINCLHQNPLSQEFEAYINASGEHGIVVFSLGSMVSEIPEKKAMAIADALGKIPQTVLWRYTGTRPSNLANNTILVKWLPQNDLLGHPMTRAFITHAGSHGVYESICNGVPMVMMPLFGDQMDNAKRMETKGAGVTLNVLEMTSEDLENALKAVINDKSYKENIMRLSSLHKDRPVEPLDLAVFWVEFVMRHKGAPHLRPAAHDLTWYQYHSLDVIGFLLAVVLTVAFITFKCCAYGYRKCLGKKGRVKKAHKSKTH
Put plainly: Inhibition of human UGT1A1. In kind it is ADME.

Data set [9] is described as follows: Cardiotoxicity in rabbit assessed as NOAEL by telemetric analysis. In kind it is toxicity, Oryctolagus cuniculus.
Data set [10] can be described thus: Octanol/water partition coefficient, logD of the compound at pH 6.5 by shake flask method. In kind it is physicochemical. The method in brief: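 Octanol/water partitioning by shake flask at pH 6.5.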
Data set [11] concerns the target Voltage-gated inwardly rectifying potassium channel KCNH2 (Homo sapiens, UniProt Q12809). Put plainly: Inhibition of human ERG by patch clamp method.
Data set [12] in a line: AUC (0 to 24 hrs) in Harlan Sprague-Dawley rat incubated for 24 hrs by LC-MS/MS analysis. In kind it is ADME. Also noted: time 24 hrs. As to conditions: in vivo.
Data set [13] is described as follows: Fraction unbound in human plasma measured after 24 hrs by LC-MS/MS analysis. In kind it is ADME, cell-free.
The nature of data set [14]: Toxicity in rat assessed as increase in unconjugated bilirubin in plasma at 10 to 100 mg/kg, po administered for 4 days. In kind it is organism-based. As to conditions: in vivo, 96 h, dose 10-100 mg/kg, time 4 day. The method in brief:
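Rats dosed orally at 10, 30 and 100 mg/kg for 4 days; plasma inspected and unconjugated bilirubin assessed.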

Data set [15] concerns the target T2, Solute carrier organic anion transporter family member 1B1 (Homo sapiens, UniProt Q9Y6L6).
T2 sequence (Q9Y6L6 whole entry): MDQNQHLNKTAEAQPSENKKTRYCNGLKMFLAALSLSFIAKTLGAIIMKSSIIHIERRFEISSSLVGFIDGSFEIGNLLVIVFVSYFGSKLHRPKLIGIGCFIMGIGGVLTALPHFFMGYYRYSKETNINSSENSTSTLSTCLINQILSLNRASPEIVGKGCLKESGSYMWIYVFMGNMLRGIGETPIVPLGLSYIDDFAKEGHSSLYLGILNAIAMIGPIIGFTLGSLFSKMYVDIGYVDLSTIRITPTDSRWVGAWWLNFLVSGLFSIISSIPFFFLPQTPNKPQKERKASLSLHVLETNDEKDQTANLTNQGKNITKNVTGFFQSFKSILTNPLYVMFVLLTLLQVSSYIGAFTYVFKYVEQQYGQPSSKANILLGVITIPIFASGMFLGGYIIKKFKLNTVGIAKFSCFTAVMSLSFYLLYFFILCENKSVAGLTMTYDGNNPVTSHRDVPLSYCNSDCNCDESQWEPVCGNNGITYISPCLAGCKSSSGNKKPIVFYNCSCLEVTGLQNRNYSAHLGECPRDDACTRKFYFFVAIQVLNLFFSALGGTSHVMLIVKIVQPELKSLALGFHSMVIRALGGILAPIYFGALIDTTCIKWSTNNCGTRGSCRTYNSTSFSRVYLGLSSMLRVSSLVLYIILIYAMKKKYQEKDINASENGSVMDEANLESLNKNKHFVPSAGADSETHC
Briefly: Inhibition of OATP1B1 (unknown origin). Type of data set: ADME.

Data set [16] is described as follows: Oral bioavailability in Sprague-Dawley rat incubated for 24 hrs by LC-MS/MS analysis. In kind it is ADME, organism-based. As to conditions: in vivo.
Data set [17] can be described thus: Plasma concentration in triple transgenic LaFerla mouse at 30 mg/kg, po measured after 3 hrs. In kind it is ADME, organism-based.
Data set [18] is described as follows: Oral bioavailability in Beagle dog incubated for 24 hrs by LC-MS/MS analysis. As to conditions: in vivo. Type of data set: ADME, organism-based, Canis lupus familiaris.
Data set [19] in a line: Toxicity in rat assessed as hepatocellular necrosis at 10 to 100 mg/kg, po administered for 4 days by histological assay. In kind it is organism-based. As to conditions: in vivo, 96 h, dose 10-100 mg/kg, time 4 day.
A short description of data set [20]: Plasma concentration in Harlan Sprague-Dawley rat at 10 mg/kg, po measured after 3 hrs. In kind it is ADME, organism-based.
The subject of data set [21] is Homo sapiens. Briefly: Antialzheimer activity in human assessed as reduction in amyloid beta (1 to 42) AUC at 1.3 mg/kg qd relative to control. Also on record: scale not given: the % may be the effect or the level left. The source holds these as a separate data set.
The test system of data set [22] is H4. Put plainly: Induction of amyloid beta (1 to 37) secretion in human H4 cells overexpressing APP incubated for overnight by Western blot analysis. In kind it is functional, cell-based.
In data set [23] the test system is H4. Briefly: Induction of amyloid beta (1 to 38) secretion in human H4 cells overexpressing APP incubated for overnight by Western blot analysis. In kind it is functional, cell-based.
The nature of data set [24]: Suppression of total amyloid beta secretion in human H4 cells overexpressing APP incubated for overnight by Western blot analysis. Type of data set: ADME, cell-based. On the technique in general: A western blot detects proteins with antibodies after separation by electrophoresis.

The structures appear in SMILES notation. Activity calls are given as the source filed them. No cut-off for these calls is given here.

Sequence of Voltage-gated inwardly rectifying potassium channel KCNH2 (Q12809 whole entry): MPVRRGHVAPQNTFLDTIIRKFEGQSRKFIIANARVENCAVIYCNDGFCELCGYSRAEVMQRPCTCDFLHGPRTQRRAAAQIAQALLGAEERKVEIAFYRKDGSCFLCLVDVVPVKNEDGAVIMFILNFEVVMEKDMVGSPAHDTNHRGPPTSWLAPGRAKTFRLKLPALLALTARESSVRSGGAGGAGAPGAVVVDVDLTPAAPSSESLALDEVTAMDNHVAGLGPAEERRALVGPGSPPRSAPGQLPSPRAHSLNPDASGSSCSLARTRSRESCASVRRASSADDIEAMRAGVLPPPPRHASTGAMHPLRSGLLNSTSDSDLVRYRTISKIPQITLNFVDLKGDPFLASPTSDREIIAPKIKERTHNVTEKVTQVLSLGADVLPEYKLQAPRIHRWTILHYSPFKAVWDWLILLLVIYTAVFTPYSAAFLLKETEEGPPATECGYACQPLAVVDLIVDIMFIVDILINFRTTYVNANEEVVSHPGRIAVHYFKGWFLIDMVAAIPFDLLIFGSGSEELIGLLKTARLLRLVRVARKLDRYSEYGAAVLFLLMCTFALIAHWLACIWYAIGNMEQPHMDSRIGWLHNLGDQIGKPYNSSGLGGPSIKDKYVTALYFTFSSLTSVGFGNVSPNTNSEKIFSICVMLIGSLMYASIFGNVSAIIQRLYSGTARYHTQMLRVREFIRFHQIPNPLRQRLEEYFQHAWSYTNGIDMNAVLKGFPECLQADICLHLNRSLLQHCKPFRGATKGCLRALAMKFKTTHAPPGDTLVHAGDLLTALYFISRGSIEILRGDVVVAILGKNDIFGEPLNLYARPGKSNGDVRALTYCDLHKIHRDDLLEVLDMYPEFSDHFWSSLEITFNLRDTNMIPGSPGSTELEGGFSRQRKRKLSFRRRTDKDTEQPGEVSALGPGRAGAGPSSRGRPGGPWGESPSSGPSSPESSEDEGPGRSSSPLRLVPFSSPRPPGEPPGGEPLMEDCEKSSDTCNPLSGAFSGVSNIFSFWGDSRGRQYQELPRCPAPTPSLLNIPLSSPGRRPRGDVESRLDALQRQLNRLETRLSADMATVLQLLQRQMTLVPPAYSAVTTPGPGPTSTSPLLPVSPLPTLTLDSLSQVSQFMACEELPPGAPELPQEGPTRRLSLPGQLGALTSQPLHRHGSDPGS

With `CNc1nc(Cc2ccccc2)nc(Nc2ccc(-n3cnc(C)c3)c(OC)c2)n1`, in data set [1], the concentration for half-maximal inhibition (IC50) stood at 31 nM. The BPR in data set [2] came to 0.47. The compound further showed an inhibition in vivo at 30 mg/kg in data set [3] of 32%.

With `CNc1nc(Nc2ccc(-n3cnc(Cl)c3)c(OC)c2)nc2c1CC[C@H]2c1ccccc1`, the remaining at 10 min in data set [4] amounted to 96%. Besides, the Activity is 25% in the data set listed under Rattus norvegicus; 25% in the data set with Homo sapiens [6]; “Toxic” in data set [14]; “Toxic” in data set [19]; 25% with Homo sapiens [21]. The same compound gave an inhibition in vivo at 10 mg/kg in data set [5] of 59%. Besides, the results for the bioavailability in data set [7] and in data set [18] were 44% and 64%, respectively. Moreover, the IC50 in [8] came to 1400 nM; in [11], 200 nM; in [1] it was 2 nM; in data set [15], 690 nM. Besides, the no-observed-adverse-effect level (NOAEL) in data set [9] stood at 15 µM. The compound further gave a logD in data set [10] of 4.42. Besides, the exposure AUC(0-t) at 24 h in data set [12] is 7.6 µM·h. For the same compound, the Fu in data set [13] is listed as 0.1%. Moreover, in data set [16], the F was determined as 49%. For the same compound, the concentration at 3 h in [17] worked out at 2100 nM; in [20], 1700 nM. Besides, at 30 mg/kg the inhibition in vivo in data set [3] was 86%.

For the compound `CNc1nc(Nc2ccc(-n3cncn3)c(OC)c2)nc(-c2ccccc2)n1`, the outcome in the data set on H4 [22] and in the data set on H4 [23] was Active. This compound also returned a half-inhibitory concentration (IC50) in [1] of 120 nM. Besides, the Activity result in data set [24] is on record as “Non-Toxic”.

As usually defined, the IC50 is the point on the concentration scale where inhibition reaches its midpoint. The inhibition in vivo is the share of the control response that was lost under treatment. Usually bioavailability stands for the share of a dose that reaches the circulation, judged against a reference dose that is usually intravenous. The NOAEL is the highest dose or exposure tested at which no adverse effect was seen. The term logD denotes the decadic logarithm of the distribution of all forms, ionised or not, between an organic phase and buffer at a given pH. The AUC(0-t) is the area under the concentration-time curve up to a stated or last time point.

The values are drawn from ChEMBL document CHEMBL4699441, “Identification and Preclinical Evaluation of the Bicyclic Pyrimidine γ-Secretase Modulator BMS-932481” (ACS Med Chem Lett, 2019).
